Data set [1] relates to HEK293. Nature of the data set: Effect on p62 level in HEK293 cells at 10 uM after 8 hrs by immunoblot analysis. Type of data set: functional, cell-based. Particulars: Homo sapiens. Put shortly: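 HEK293 cells exposed 8 h to DMSO, compound or chloroquine; LC3 and p62 assessed by immunoblot.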
In general terms: A western blot detects proteins with antibodies after separation by electrophoresis.

The test system of data set [2] is Brain. The experiment in a line: Tmax in mouse brain at 20 mg/kg, ip. Type of data set: ADME, organism-based. The settings on record: in vivo.
Data set [3] concerns the target Survival motor neuron protein (Homo sapiens) (UniProt Q16637). Nature of the data set: Stabilization of SMN protein in 3813T fibroblasts derived from human SMA patient assessed as increase in SMN protein level at 2 uM after 48 hrs by SDS-PAGE and immunoblot.
Data set [4] has the same target. The experiment in a line: Stabilization of human SMN protein expressed in HEK293 cells expressing SMN2 promoter after 24 hrs by luciferase reporter gene assay relative to control. Type of data set: cell-based. In short, it runs like this: (§1)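 SMN2-luc reporter cells seeded at 25,000/well overnight, then treated 24 h with six doses (3-fold serial dilutions, top final 10 or 30 μM), 0.1% DMSO. Firefly and Renilla luciferase read by dual-luciferase assay, normalized to DMSO as percent; EC50 and maximal activation from curves. Mean ± SEM, ≥3 trials.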

The next data set deals with SH-SY5Y. The experiment in a line: Cytotoxicity against human SH-SY5Y cells assessed as reduction in cell viability at 100 times EC50 concentration after 48 hrs by CellTiter 96 AQueous one solution cell proliferation assay. Format: cell-based. Put shortly: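 SH-SY5Y cells seeded at 10,000/well, next day treated with graded compound doses in duplicate for 48 h, 0.2% DMSO constant; CellTiter 96 AQueous One reagent added for the last 4 h; cycloheximide 200 ng/mL as toxicity control.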

Data set [5] deals with Plasma. The experiment in a line: AUC (0 to 24 hrs) in mouse plasma at 20 mg/kg, po. Format: ADME, organism-based. Particulars: in vivo. Further details: dose 20 mg/kg, time < 24 hr, route oral.
Data set [6] is described as follows: Aqueous solubility of the compound at pH 7.4. The settings on record: aqueous solution. Type of data set: physicochemical. In short, it runs like this:
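Kinetic solubility measured in aqueous medium at pH 7.4.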

Data set [7] concerns Brain. Nature of the data set: Tmax in mouse brain at 20 mg/kg, po. Type of data set: ADME, organism-based. The settings on record: in vivo.
In data set [8] the target is Survival motor neuron protein (Homo sapiens) (UniProt Q16637). The experiment in a line: Stabilization of human SMN protein expressed in HEK293 cells at 10 to 30 uM after 24 hrs by luciferase reporter gene assay. Format: cell-based. Put shortly:
as §1
For orientation: Reporter assays use an easily measured gene product as a stand-in for the process of interest.

A further data set concerns the target CYP2C19 (Homo sapiens, UniProt P33261). Nature of the data set: Inhibition of CYP2C19 (unknown origin) at 10 uM. Format: ADME.
For another data set, the system named is Lampyridae. The experiment in a line: Effect on firefly recombinant luciferase protein. In short, it runs like this:
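Compound diluted in complete DMEM and incubated with recombinant firefly luciferase (1:10 000 in passive lysis buffer, 1 mg/mL BSA); activity read with SteadyLite reagent.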

Data set [9] deals with Plasma. The experiment in a line: Tmax in mouse plasma at 20 mg/kg, ip. Particulars: in vivo. Format: ADME, organism-based.
The subject of data set [10] is Brain. Nature of the data set: Half life in mouse brain at 20 mg/kg, ip. Format: ADME, organism-based. The settings on record: in vivo.
Data set [11] is described as follows: AUC (0 to 24 hrs) in mouse brain at 20 mg/kg, po. Type of data set: ADME, organism-based. Also noted: time < 24 hr, dose 20 mg/kg, route oral.
For the next data set, the target named is CYP3A4 (Homo sapiens, UniProt P08684). Nature of the data set: Inhibition of CYP3A4 (unknown origin) at 10 uM. Type of data set: ADME.
Data set [12] has as its system Plasma. The experiment in a line: Half life in mouse plasma after 60 mins. Type of data set: ADME, cell-free. Particulars: 1 h.
A short description of data set [13]: Fraction unbound in human plasma. Format: ADME, cell-free. Put shortly:
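Plasma protein binding measured in mouse and human plasma and expressed as percent free.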

Data set [14] concerns Brain. Nature of the data set: Half life in mouse brain at 20 mg/kg, po. Type of data set: ADME, organism-based. Particulars: in vivo.
The test system of data set [15] is HEK293. The experiment in a line: Effect on cycloheximide-induced reduction in basal level of polyubiquitinated protein level in HEK293 cells at 1 uM pretreated for 2 hrs followed by cycloheximide addition measured after 6 hrs by SDS-PAGE analysis. Format: functional, cell-based. The settings on record: Homo sapiens. Put shortly:
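HEK293 cells pretreated 2 h with test compound or MG-132 (1 and 10 μM), then DMSO or cycloheximide (10 μM) added and incubated a further 6 h; final DMSO 0.2%. Lysates run on 4–15% gradient SDS-PAGE; anti-ubiquitin blot for polyubiquitinated proteins, tubulin as loading control.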

The subject of data set [16] is Renilla. The experiment in a line: Effect on renilla recombinant luciferase protein.
The target of the next data set is T1, CYP2A6 (Homo sapiens, UniProt P11509).
T1 sequence (P11509 whole entry): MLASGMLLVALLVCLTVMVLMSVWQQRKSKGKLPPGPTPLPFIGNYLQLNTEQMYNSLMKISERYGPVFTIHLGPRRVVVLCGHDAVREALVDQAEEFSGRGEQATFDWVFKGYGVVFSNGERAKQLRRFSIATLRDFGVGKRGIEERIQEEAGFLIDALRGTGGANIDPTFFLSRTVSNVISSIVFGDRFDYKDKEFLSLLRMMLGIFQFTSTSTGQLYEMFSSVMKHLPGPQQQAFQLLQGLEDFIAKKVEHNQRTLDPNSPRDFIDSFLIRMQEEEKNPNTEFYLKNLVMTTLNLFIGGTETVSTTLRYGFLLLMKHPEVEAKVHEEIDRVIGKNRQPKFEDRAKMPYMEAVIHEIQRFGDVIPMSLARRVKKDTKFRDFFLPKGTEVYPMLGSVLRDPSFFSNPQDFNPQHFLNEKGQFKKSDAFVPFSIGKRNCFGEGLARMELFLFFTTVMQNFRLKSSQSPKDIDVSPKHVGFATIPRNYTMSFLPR
Nature of the data set: Inhibition of CYP2A6 (unknown origin) at 10 uM. Format: ADME.

Another data set concerns the target T2, CYP1A2 (Homo sapiens, UniProt P05177).
T2 sequence (P05177 whole entry): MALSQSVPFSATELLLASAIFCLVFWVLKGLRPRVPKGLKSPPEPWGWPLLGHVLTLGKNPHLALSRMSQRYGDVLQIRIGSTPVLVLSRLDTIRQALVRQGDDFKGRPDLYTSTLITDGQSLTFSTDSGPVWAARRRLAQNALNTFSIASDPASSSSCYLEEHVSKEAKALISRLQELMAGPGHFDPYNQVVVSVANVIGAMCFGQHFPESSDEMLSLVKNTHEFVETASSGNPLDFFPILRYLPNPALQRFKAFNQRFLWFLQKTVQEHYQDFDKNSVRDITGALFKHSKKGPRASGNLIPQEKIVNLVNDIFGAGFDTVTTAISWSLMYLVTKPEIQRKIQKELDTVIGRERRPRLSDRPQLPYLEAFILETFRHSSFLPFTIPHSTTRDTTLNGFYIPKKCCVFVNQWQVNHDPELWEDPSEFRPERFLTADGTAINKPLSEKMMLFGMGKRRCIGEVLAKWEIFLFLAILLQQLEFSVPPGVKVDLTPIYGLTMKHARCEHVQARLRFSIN
Nature of the data set: Inhibition of CYP1A2 (unknown origin) at 10 uM. Format: ADME.

In data set [17] the test system is Renilla. The experiment in a line: Effect on renilla recombinant luciferase protein expressed in HEK293 cells at 10 uM after 24 hrs in presence of 10 uM cycloheximide by renilla luciferase reporter gene assay. Format: cell-based. Put shortly: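 SMN2-luc reporter cells given cycloheximide (10 μM) together with compound (10 μM) or DMSO. Lysed at set time points; SMN-luc and Renilla-luc activities measured.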

In data set [18] the target is Survival motor neuron protein (Homo sapiens) (UniProt Q16637). The experiment in a line: Stabilization of human SMN protein expressed in HEK293 cells expressing SMN2 promoter assessed as additive effect on SMN stabilization in presence of 0.1: 0.3 to 10:30 ratio of LDN-76070 to compound after 24 hrs by luciferase reporter gene assay. Format: cell-based. Put shortly:
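SMN2 reporter cells exposed 24 h to the two compounds alone or combined at constant ratio, DMSO held at 0.2%, and SMN-luc read. Theoretical additive effect taken as the sum of the single-agent activities.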

The structures appear in SMILES notation. In brackets after ≈: the same amount, converted by molar mass. Activity calls are given as the source filed them. The calls are words filed in the database; no cut-off is given here.

Survival motor neuron protein (Homo sapiens), sequence (Q16637 whole entry): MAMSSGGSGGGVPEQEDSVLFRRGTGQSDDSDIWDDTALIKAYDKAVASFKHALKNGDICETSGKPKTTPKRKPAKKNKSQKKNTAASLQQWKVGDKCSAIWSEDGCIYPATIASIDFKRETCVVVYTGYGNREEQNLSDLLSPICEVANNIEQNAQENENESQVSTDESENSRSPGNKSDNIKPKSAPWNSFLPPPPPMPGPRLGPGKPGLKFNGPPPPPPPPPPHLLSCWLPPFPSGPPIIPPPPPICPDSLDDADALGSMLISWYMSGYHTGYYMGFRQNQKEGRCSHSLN
CYP2C19, sequence (P33261 whole entry): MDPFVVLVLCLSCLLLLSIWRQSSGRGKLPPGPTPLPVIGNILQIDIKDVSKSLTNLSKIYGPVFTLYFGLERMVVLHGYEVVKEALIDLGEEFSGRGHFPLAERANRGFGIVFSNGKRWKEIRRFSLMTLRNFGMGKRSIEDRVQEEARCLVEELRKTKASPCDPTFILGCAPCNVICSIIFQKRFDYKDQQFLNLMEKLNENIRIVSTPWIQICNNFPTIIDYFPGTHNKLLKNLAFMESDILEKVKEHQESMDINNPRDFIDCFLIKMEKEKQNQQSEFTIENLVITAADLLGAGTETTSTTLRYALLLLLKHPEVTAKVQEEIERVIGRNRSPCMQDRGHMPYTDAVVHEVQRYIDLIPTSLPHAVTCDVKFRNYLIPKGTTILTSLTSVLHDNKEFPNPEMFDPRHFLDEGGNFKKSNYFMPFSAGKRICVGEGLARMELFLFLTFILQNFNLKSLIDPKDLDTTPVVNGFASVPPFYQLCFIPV
CYP3A4, sequence (P08684 whole entry): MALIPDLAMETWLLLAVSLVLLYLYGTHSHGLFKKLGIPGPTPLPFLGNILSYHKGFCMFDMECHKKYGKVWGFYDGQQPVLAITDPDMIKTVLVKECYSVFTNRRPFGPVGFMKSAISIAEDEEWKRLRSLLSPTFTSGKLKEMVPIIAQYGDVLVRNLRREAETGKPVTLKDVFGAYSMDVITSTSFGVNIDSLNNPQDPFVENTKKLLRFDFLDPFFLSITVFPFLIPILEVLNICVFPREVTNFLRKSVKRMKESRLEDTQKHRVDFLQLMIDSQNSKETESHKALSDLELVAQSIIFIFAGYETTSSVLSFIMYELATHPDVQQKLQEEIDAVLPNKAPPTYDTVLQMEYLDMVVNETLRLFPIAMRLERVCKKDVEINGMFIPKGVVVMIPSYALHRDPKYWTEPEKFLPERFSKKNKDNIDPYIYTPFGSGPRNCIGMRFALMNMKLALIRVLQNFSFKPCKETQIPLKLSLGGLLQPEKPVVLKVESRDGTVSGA

Take `O=C(Nc1ncc(C2(O)CCC2)s1)c1ccc(F)c(Cl)c1`: the outcome with HEK293 [1], with Lampyridae, in the data set with HEK293 [15], with Renilla [16] and in the data set on Renilla [17] was inactive. The Tmax in the data set on Brain [2], in the data set on Brain [7] and in the data set with Plasma [9] was 0.5 h each time. Also, the fold change (FC) in data set [3] was found to be 2. Besides, the Activity in data set [4] is 190%; in the data set on SH-SY5Y, “Non-Toxic”. This molecule also displayed an AUC with Plasma [5] of 1641 ng·h/mL. The solubility (kinetic) in [6] is 31 µM (≈ 10.1 µg/mL). Also, the outcome in data set [8] and in data set [18] was Active. Moreover, the inhibition at 10 µM against CYP2C19, at CYP3A4, against CYP2A6 and against CYP1A2 was under 50% each time. The t1/2 was determined as 1.9 h in the data set with Brain [10], 5.43 h with Plasma [12] and 2.8 h with Brain [14]. The molecule also had an AUC(0-t) at 24 h in data set [11] of 2220 ng·h/mL. In [13], this molecule displayed a fraction unbound of 0.035.

As usually defined, the Tmax is the time from dosing to the highest level. What is called AUC is the area under the concentration-time curve, a measure of exposure. A lower AUC goes with low exposure. The term solubility (kinetic) denotes the concentration staying in solution when a stock, usually in DMSO, is diluted into the medium. For orientation: inhibition means the share of the control response that was lost under treatment. A high value points to a response far below the control. Broadly, the AUC(0-t) is exposure summed from dosing to a finite time, without extrapolation to infinity. A low value points to low exposure. Broadly, the fraction unbound is free concentration divided by total concentration.

Source of the values: ChEMBL document CHEMBL4020760, “Discovery of a Small Molecule Probe That Post-Translationally Stabilizes the Survival Motor Neuron Protein for the Treatment of Spinal Muscular Atrophy” (J Med Chem, 2017).
